Screens deposited in PubChem by several laboratories.
Shown are actives, neighbours in structure and some others; about 1.5% of the full set was active somewhere.
Calpain2 inh – inhibitors of pig calpain II, primary screen, biochemical, fluorogenic peptide substrate, 1536-well. inhibition, % at 16 µM. 220,000 compounds, 0.37% hits. AID 1236, 2008. purified calpain II, 30 min;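 active = inhibition above about 50%, limit read from the data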
Hsp70 act – Hsp70 transcriptional activators, primary screen, cell-based, HeLa, Hsp70 promoter luciferase, luminescence, 10 µM | 200,000 compounds, 0.04% hits | activation, % at 10 µM | HeLa Hsp70 promoter luciferase reporter; scaled: vehicle 0, proteasome-inhibitor control 100%;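 active = activation above the mean across all tested compounds plus 3 SD, cutoff set per campaign, cut at about 5.5% in these data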;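 note: 100% = MG132 at 30 µM as the positive control and 0% = DMSO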
Mdm2 ligase inh – MDM2-luciferase reporter signal enhancers, primary screen, MDM2 E3 ligase inhibitor project, cell-based, luminescence, 1536-well. E3 ubiquitin-protein ligase Mdm2 (Homo sapiens), Q00987. cell-based MDM2 ubiquitination luciferase reporter, 2 h; 0 = plate control, 100 = twice control, blank-subtracted. signal enhancement, % at 5 µM. 210,000 compounds, 0.11% hits. AID 1230, 2008;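 active = signal enhancement of 30% or more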;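 note: luminescence tracks abundance of the self-degrading MDM2-luciferase fusion protein; higher signal means inhibition of MDM2 E3 ligase activity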
Target sequence (Q00987 whole entry, looked up, the tested form may be a part): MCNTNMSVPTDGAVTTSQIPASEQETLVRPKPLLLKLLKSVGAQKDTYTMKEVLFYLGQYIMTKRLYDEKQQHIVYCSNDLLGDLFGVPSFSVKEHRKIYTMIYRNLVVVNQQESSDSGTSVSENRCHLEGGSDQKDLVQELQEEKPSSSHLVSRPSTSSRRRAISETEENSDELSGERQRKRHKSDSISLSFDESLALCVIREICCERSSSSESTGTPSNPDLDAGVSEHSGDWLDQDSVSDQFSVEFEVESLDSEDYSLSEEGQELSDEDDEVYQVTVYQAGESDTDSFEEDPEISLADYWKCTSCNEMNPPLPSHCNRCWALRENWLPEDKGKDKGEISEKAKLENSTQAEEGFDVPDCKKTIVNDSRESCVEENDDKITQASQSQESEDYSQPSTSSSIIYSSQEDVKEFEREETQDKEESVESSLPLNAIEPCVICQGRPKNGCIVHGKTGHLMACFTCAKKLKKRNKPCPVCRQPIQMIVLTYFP
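Assay system: stable mammalian line carrying autodegrading MDM2–luciferase fusion reporter; amount: 2000 cells seeded into each well; buffer or medium: DMEM; benchmarks: plate control and blank wells; signal: luciferase luminescence; timing: 2 h compound exposure at 37 °C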
Wee1 stabilizer – Wee1 degradation inhibitors, primary screen, cell-based, HeLa, Wee1K328M-luciferase, luminescence; Wee1-like protein kinase (Homo sapiens), P30291; HeLa Luc-Wee1K328M stability; 100% = proteasome inhibitor MG132 effect; reporter increase, % at 5 µM; 220,000 compounds, 1.2% hits;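 active = activation above the mean of all tested compounds plus 3 SD, set per screening run, cut at about 8.8% in these data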;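 note: cells exposed to compound for 20 h before luminescence read; 0% = DMSO alone and 100% = MG132 at 30 µM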
Pf gamet viab – late stage P. falciparum gametocyte viability inhibitors, primary screen, ATP luminescence, HTS; P. falciparum stage V gametocytes, 24 h; inhibition, % at 10.9 µM; 150,000 compounds, 0.065% hits;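 active = inhibition above the mean plus 3 SD of compounds within the control limits, set per campaign, cut at about 38% in these data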;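 note: 0% = DMSO wells and 100% = medium only without gametocytes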
* hit, by the source's call; x = not tested or not shown.

SMILES	Calpain2 inh	Hsp70 act	Mdm2 ligase inh	Wee1 stabilizer	Pf gamet viab
COc1ccc(N(C)S(=O)(=O)c2cccc(C(=O)NC3CCCC3)c2)cc1	-14	0	-12	0	-20
CCN1C(=O)[C@H]2[C@@H](c3ccc(-c4ccc(F)cc4)cc3)N[C@@](C)(C(=O)OC)[C@H]2C1=O	x	x	x	x	1
O=C1CCC[C@@H]2Cc3nc4ccc(Cl)cc4cc3[C@@H]3CCN1[C@H]23	x	x	x	x	-14
COc1cc(CNCc2ccccn2)ccc1OCc1ccccc1Cl	4	0	7	-2	x
CN(C)/C=C1\C(=O)Oc2ccccc2C1=O	x	x	x	x	3
Nc1c(Cl)ncnc1N/N=C/c1ccc2ccccc2n1	12	0	41*	0	-5
O=C(c1ccco1)N1N=C2CCCCCC2C1(O)C(F)(F)F (stereo not given)	-3	0	9	11*	6
CC(=O)c1cc2c(cc1NC(=O)CSc1nc3ccccc3[nH]1)OCO2	-4	0	-3	9.8*	x
CSc1nc(-c2ccccc2)nc(C(C)C)n1	x	x	x	x	-3
CCOC(=O)c1sc(NC(=S)NC(=O)C23CC4CC(CC(C4)C2)C3)cc1C	-7	0	-7	9.4*	13
COC(=O)C[C@H]1c2cc(F)cc(F)c2S(=O)(=O)N1C1CCN(Cc2ccccc2)CC1	x	x	x	x	-36
CN(C)CCC(c1ccccc1)c1ccccn1 (stereo not given)	1	0	x	16*	x
NS(=O)(=O)c1cccc(NC(=O)CN2CCC(Cc3ccccc3)CC2)c1	78*	0	-11	-4	x
CC(=O)Nc1ccc(S(=O)(=O)N2CCN(c3ccc([N+](=O)[O-])cc3)CC2)cc1	x	x	x	x	0
O=C(NCc1ccc(OC(F)(F)F)cc1)c1cccc2c1C(=O)c1ccc(N3CCCCC3)cc1S2(=O)=O	x	x	x	x	34
CN1CCN(CCc2nc3cc(NC(=O)c4ccco4)ccc3n2C)CC1	54*	x	-14	-4	-2
Cc1cc2c(NC3CCCCC3)ncnc2s1	x	x	x	x	1
CC(=O)c1ccc(NC(=S)NC(C)c2ccc(Cl)cc2Cl)cc1 (stereo not given)	2	0	-5	-2	-5
CCOC(=O)COc1ccc(C2CC(C)=NN2c2ccccc2)cc1 (stereo not given)	-37	0	32*	1	-26
C=C(C)CN(CC)C(=O)CCc1nnc(CCCc2ccccc2)o1	2	0	-25	4	6
Cc1ccccc1NS(=O)(=O)c1ccc(N2CCCC2=O)cc1	2	0	x	10*	10
O=C1C2C3C=CC(C4CC34)C2C(=O)N1CCCCN1CCN(c2ccc(F)cc2)CC1 (stereo not given)	x	x	x	x	-9
O=C(Nc1nc(-c2ccccn2)cs1)c1ccco1	2	3	1	4	x
O=C1c2ccccc2C(=O)N1CCCC(=O)N1CCCc2ccccc21	57*	0	-17	-1	x
O=C1NC[C@@H](c2ccccc2)OC(=O)[C@@H](Cc2ccc(F)cc2)C/C=C\C[C@@H]1CC(=O)N(CCO)Cc1ccccc1	x	x	x	x	-12
SMILES	Calpain2 inh	Hsp70 act	Mdm2 ligase inh	Wee1 stabilizer	Pf gamet viab
O=C(NCCN1CCOCC1)c1ccccc1Oc1ccccc1	25	0	-11	-1	0
COCC(=O)OCC(=O)Nc1cc(C)c(C)cc1[N+](=O)[O-]	-2	0	12	17*	9
CCOC(=O)[C@@H]1[C@H]2COc3ccccc3[C@H]2N2C(=O)N(c3ccc(Cl)cc3)C(=O)[C@]12C	x	x	x	x	-32
COC(=O)c1c(C)cc(C)n2c1nc1ccccc12	-386	0	-11	9.8*	-7
CC(NC(=S)NCCN1CCOCC1)C12CC3CC(CC(C3)C1)C2 (stereo not given)	-17	0	-4	2	14
CCOc1ccc(NC(=S)N2CCC(C(=O)c3ccc(F)cc3)CC2)cc1	x	x	x	x	-4
CC(C)(C)C(=O)Nc1ccc(-c2csnn2)cc1	16	x	-17	11*	5
O=C(CNS(=O)(=O)c1ccccc1)Nc1ccc2c(c1)OCO2	-16	0	-5	-3	-6
CCOC(=O)/C=C/C(=O)Nc1cccc([N+](=O)[O-])c1	-5	0	-4	4	x
O=C(CSc1ccc(-c2ccco2)nn1)NC1CCCC1	-64	0	32*	3	x
CCS(=O)(=O)N1Cc2ccccc2CC1C(=O)Nc1nnc(SCc2ccc(F)cc2)s1 (stereo not given)	-19	0	-10	9.1*	x
COc1ccc(-n2c(=S)[nH]c3cc(C(=O)Nc4ccc(OC)c(OC)c4)ccc3c2=O)cc1	60*	0	x	0	x
COc1cccc(-c2nc(-c3ccccn3)no2)c1OC	-28	0	7	-1	x
CCOc1ccc(C(=O)C(CCC(CN(C)C)C(=O)c2ccc(OCC)cc2)CN(C)C)cc1 (stereo not given)	-9	3	-18	-2	-3
C=CCNC(=O)c1c(Cl)cnn1-c1ccc(C)cc1	3	0	-9	9.2*	0
CC(=O)N1CCN(CC(=O)Nc2cccc(S(=O)(=O)N3CCCCCC3)c2)CC1	9	0	12	-1	8
O=C(O)C(Cc1ccccc1)N1C(=O)/C(=C/c2cccc3ccccc23)SC1=S (stereo not given)	56*	0	-9	0	x
Cc1nnc(NC(=O)c2ccc3c(c2)OCO3)s1	-18	0	-44	11*	x
Cc1cc(NC(=O)c2ccccc2)sc1C	12	0	9	6	x
O=C(NC(=S)NCCN1CCOCC1)c1ccc(F)cc1	-14	0	0	1	1
O=C(NCCCCNC(=O)c1ccc(Br)s1)c1ccc(Br)s1	16	0	-40	16*	-18
Cc1ccc(/C=C/C(=O)N2CCCC(C(N)=O)C2)o1 (stereo not given)	27	x	-6	-3	6
COc1ccc(Nc2nc(OC)nc(N3CCOCC3)n2)cc1	-18	0	-6	-1	11
CCCCCCCCCn1c2c(c(=N)c3c1CCC3)CCC2	51*	0	-57	-2	x
CN(C)CCNC(=O)COc1ccc(Cl)cc1Cl	11	0	2	1	x
CC(=O)NCCNc1ccc([N+](=O)[O-])cn1	17	0	-3	-2	-10
Cc1ccc2nc(-c3ccc(NC(=O)CN4CCN(C(=O)c5ccco5)CC4)cc3)sc2c1	-349	0	5	11*	x
O=C(Oc1nsnc1N1CCCCC1)N1CCOCC1	-23	0	0	8.9*	-16
